From ChEMBL document CHEMBL1833967, “Bioassay-guided isolation of constituents of Piper sarmentosum using a mitochondrial transmembrane potential assay” (2011)

Tests used:
HT-29 [1] = test: Cytotoxicity against human HT-29 cells after 3 days by sulforhodamine B assay; assay type: functional; details: read-out: ED50 (the source's name)
HT-29 [2] = test: Induction of apoptosis in human HT-29 cells assessed reduction of mitochondrial membrane potential after 2 hrs by using JC1 staining by fluorescence cell-based assay; assay type: functional; details: HT-29, 2 h, read-out: ED50 (the source's name)
HL-60 = test: Inhibition of chymotrypsin-like activity of purified human 20S proteasome in HL60 cells using N-succinyl-Leu-Leu-Val-Tyr-AMC as substrate pre-incubated for 10 mins by fluorimetric assay; assay type: cell-based
Summary of the method: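 Enzyme source was a proteasome fraction isolated from HL-60 human leukemia cells. […] Activity is reported as ED50 in μM.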

EC50 (HT-29 [2]) [µM] | Structure (SMILES) | EC50 (HT-29 [1]; Homo sapiens, HT-29, 72 h) [µM] | ED50 (HL-60) [µM] | EC50 (HT-29 [1]) [µM]
13.6 | COc1cc(O)c2c(c1Cc1ccccc1O)O[C@H](c1ccccc1)CC2=O | > 20 | > 20 | 
1.6 | COc1c(Cc2ccccc2O)c(O)c2c(c1Cc1ccccc1O)O[C@H](c1ccccc1)CC2=O | > 20 | 3.45 | 
 | CC(C)C[C@H](NC(=O)[C@H](Cc1ccccc1)NC(=O)c1cnccn1)B(O)O [BORTEZOMIB] | > 20 |  | 
 | O=C1C[C@@H](c2ccccc2)Oc2c(Cc3ccccc3O)c(O)c(Cc3ccccc3O)c(O)c21 [DICHAMANETIN] |  | > 20 | > 20
 | O=C1C[C@@H](c2ccccc2)Oc2cc(O)c(Cc3ccccc3O)c(O)c21 [ISOCHAMANETIN] | > 20 | > 20 | 
 | CC(=O)O[C@H]1C(=O)[C@@]2(C)[C@H]([C@H](OC(=O)c3ccccc3)[C@]3(O)C[C@H](OC(=O)[C@H](O)[C@@H](NC(=O)c4ccccc4)c4ccccc4)C(C)=C1C3(C)C)[C@]1(OC(C)=O)CO[C@@H]1C[C@@H]2O [PACLITAXEL] | 0.006 |  | 
 | O=C1C[C@@H](c2ccccc2)Oc2cc(O)cc(O)c21 [PINOCEMBRIN] | > 20 | 2.87 | 
4.6 | CC(C)CNC(=O)/C=C/C=C/CCCCc1ccc2c(c1)OCO2 [PIPERCALLOSINE] | > 20 | > 20 | 
 | O=C1C[C@@H](c2ccccc2)Oc2c(Cc3cc(Cc4cc(Cc5ccccc5O)ccc4O)ccc3O)c(O)c(Cc3ccccc3O)c(O)c21 [SARMENTOSUMIN A] | > 20 | > 20 | 
 | O=C1C[C@@H](c2ccccc2)Oc2c(Cc3ccccc3O)c(O)c(Cc3cc(Cc4cc(Cc5ccccc5O)ccc4O)ccc3O)c(O)c21 [SARMENTOSUMIN B] | > 20 | > 20 | 
2.5 | O=C1C[C@@H](c2ccccc2)Oc2c(Cc3ccccc3O)c(O)c(Cc3cc(Cc4cc(Cc5cc(Cc6ccccc6O)ccc5O)ccc4O)ccc3O)c(O)c21 [SARMENTOSUMIN C] | > 20 | > 20 | 
 | O=C1C[C@@H](c2ccccc2)Oc2c(Cc3cc(Cc4ccccc4O)ccc3O)c(O)c(Cc3cc(Cc4cc(Cc5ccccc5O)ccc4O)ccc3O)c(O)c21 [SARMENTOSUMIN D] | > 20 | > 20 | 
